Compounds with a hit are over-represented: about 3.8% of the library has one in this group of screens.
FGF22 binding: binders of recombinant human FGF22 by thermal shift; Q9HCT0; SYPRO orange fluorescence; percent of sucrose octasulfate shift, DMSO zero; activity (Tm shift, normalised), % at 9.99 µM; 340,000 tested, 1.5% active;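 active = mean Tm shift, scaled 0 neutral to 100 positive control, at about 1.3% or above, every replicate too, limit read from the data; inconclusive = no clear call, values can overlap the other calls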
Target sequence (Q9HCT0 whole entry, looked up): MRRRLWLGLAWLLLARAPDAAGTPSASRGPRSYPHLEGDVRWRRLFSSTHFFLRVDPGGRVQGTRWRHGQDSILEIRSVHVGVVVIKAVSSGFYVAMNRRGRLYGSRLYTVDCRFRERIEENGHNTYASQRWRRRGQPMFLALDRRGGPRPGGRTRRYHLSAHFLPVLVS
Xi reactivation: reactivates the inactive X chromosome in mouse fibroblasts | XiGFP mouse fibroblasts, % GFP-positive cells imaging, 3 d; cells co-treated with 5-aza-dC sensitizer; scaled so ellipticine positive control = 100% | activation, % at 7.58 µM | 360,000 tested, 0.055% active | AID 743238;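 active = mean normalized replicate activation at least 10% and every replicate at or above 10%; inconclusive = only one of the two criteria met; inactive = mean below 10% and not all replicates reach 10%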;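 also: 0% = median of on-plate neutral control wells and 100% = ellipticine 6 µM median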
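System: 68-5-11 XiGFP fibroblast line; Timing: 3 days compound exposure; Compound dosing: one concentration, pinned; Benchmarks: positive control ellipticine, 6 µM final; Buffer or medium: DMEM containing 5-aza-dC.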
FN deposit inh: fibronectin deposition inhibition. AH1F fibroblasts, Alexa488-fibronectin deposition fluorescence, overnight. inhibition, % at 12.6 µM. 350,000 tested, 0.086% active. AID 743247;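 active = mean inhibition across replicates of 30% or more, regardless of how many single replicates reach that level; inconclusive = mean under 30% yet at least half of replicates reach 30%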;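 also: positive control wells lacked labelled fibronectin entirely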
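Material: AH1F fibroblasts assembling fluorescent fibronectin matrix; amount: 10000 AH1F cells/well; medium: DMEM, 2% serum; reagent: Alexa488-fibronectin, 24 nM final in well; dosing: single compound dose, delivered by pin transfer; incubation: 1 h adhesion, overnight exposure; detection: fluorescence after three HBSS washes, excitation 485 nm, emission 525 nm; measure: fibronectin deposition inhibition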
ARNT TACC3 PPI: disrupts binding between human ARNT and TACC3 | Q9Y6A5 | AlphaScreen His-ARNT PAS-B/GST-TACC3 binding, luminescence; TACC3 fragment carries E629A point mutation | inhibition, % at 9.99 µM | 390,000 tested, 0.66% active | AID 623870;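 active = mean inhibition of replicates at least 50% and at least half of replicates each reaching 50%; inconclusive = half or more replicates reach 50% but mean below 50%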;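 also: 0% = complete ARNT plus TACC3 wells and 100% = ARNT alone without TACC3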
DENV2 CPE rescue: DENV2-induced cell death inhibition; 350,000 tested, 1.7% active; CPE inhibition, % at 9.99 µM; AID 651640; DENV2-infected cells, cytopathic effect rescue, plate reader; in the data active = CPE inhibition above about 20%, passing the limit was not always enough; inconclusive = no clear call, values can overlap the other calls; tested in BHK-21 cells;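 also: 0% = median of neutral control wells and 100% = median of positive control wells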
SIRT5 block: inhibitors of human sirtuin-5 desuccinylase | Q9NXA8 | Purified SirT5, succinyl-peptide AMC, trypsin-coupled fluorescence | inhibition, % at 15 µM | 330,000 tested, 1.1% active | AID 652115; in the data active = inhibition above about 15%; inconclusive = no clear call, values can overlap the other calls
Target sequence (Q9NXA8 whole entry, looked up): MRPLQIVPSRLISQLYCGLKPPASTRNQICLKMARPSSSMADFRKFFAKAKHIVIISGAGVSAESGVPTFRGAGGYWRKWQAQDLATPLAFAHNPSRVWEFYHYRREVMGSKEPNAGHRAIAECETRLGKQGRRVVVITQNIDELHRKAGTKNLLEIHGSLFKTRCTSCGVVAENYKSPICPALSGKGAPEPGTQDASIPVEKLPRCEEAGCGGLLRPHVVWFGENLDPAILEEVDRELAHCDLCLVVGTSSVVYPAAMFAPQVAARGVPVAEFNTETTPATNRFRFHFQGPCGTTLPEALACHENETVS
* = called active by the depositor; i = inactive; ? = inconclusive; nt = no result shown; ! = not confirmed by another sample.

SMILES | FGF22 binding | Xi reactivation | FN deposit inh | ARNT TACC3 PPI | DENV2 CPE rescue | SIRT5 block
CN1C[C@H]2[C@@H](c3ccccc31)[C@H](CO)N2C(=O)C1CCCC1 | 0 | 0 | 1 | -7 | 13 | -2
COc1cccc(C2c3[nH]c4ccccc4c3CCN2Cc2ncc[nH]2)c1 (stereo not given) | 0 | 0 | 7 | 53* | 9 | -3
CC(C)NC(=O)N(C)C[C@@H]1Oc2ccc(NS(=O)(=O)c3cccs3)cc2CC(=O)N([C@H](C)CO)C[C@H]1C | 0 | 0 | nt | -1 | -3 | 0
CC1=Nc2cc(C(=O)NCCCOC(C)C)ccc2Sc2ccccc21 | 43* | 0 | -4 | 4 | 7 | -3
Cc1nc2c(C)c(C)c(C)c(C)c2nc1C | 0 | 0 | 4 | nt | -3 | 0
Cc1cc(C)n(CC(=O)N/N=C/c2cc([N+](=O)[O-])ccc2O)n1 | 0 | 0 | -6 | 72* | nt | 3
COCc1nnc(NC(=O)c2ccc(S(=O)(=O)N3CCOCC3)cc2)o1 | 0 | 0 | 2 | 45* | -11 | 1
CCOC(=O)C1=CN(CC)S(=O)(=O)NC1c1cccc(OC)c1 (stereo not given) | 0 | 0 | -2 | -1 | 24* | -4
CC(C)CC#Cc1cnc2c(c1)C(=O)N([C@@H](C)CO)C[C@H](C)[C@H](CN(C)C(=O)Cc1cccnc1)O2 | 0 | 1 | -7 | -8 | 6 | 4
O=C(NCc1ccccc1)c1ccc(C(=O)NCc2ccccc2)cc1 | 0 | 0 | 0 | -1 | -2 | 1
Cc1cccc(N2CCN(C(=O)c3ccc4nc[nH]c4c3)CC2)c1C | 0 | 0 | 1 | 5 | -3 | 31*
C[C@@H]1CCCCO[C@@H](CN(C)C(=O)NC2CCCCC2)[C@H](C)CN([C@@H](C)CO)C(=O)c2cc(NC(=O)Cc3ccccc3)ccc2O1 | 0 | 0 | nt | 16 | 3 | 1
CCOC(=O)c1sc(N)c(C(=O)OCC)c1C | 0 | 0 | -7 | nt | 10 | 0
C/C=C/c1ccc2c(c1)O[C@H](CN(C)C(=O)c1ccccc1F)[C@H](C)CN([C@H](C)CO)S2(=O)=O | 0 | -1 | -6 | -5 | -11 | -2
C[C@H]1CN([C@@H](C)CO)C(=O)Cc2cc(NS(=O)(=O)c3ccccc3)ccc2O[C@@H]1CN(C)C(=O)Nc1ccc(C(F)(F)F)cc1 | -1 | 9 | nt | nt | -5 | 3
CCN1/C(=C/C=C/c2oc3ccc(-c4ccccc4)cc3[n+]2CC)Oc2ccc(-c3ccccc3)cc21 | 0 | 103* | i | -26 | -3 | 2
C[C@@H]1CN([C@H](C)CO)C(=O)c2c(c3ccccc3n2C)-c2ccccc2CO[C@H]1CN(C)Cc1ccc2c(c1)OCCN2C | 0 | 0 | -3 | nt | 28*! | 0
CC(OC(=O)c1ccc(O)cc1)C(=O)Nc1nc(-c2ccccc2)cs1 (stereo not given) | 0 | 0 | -1 | -11 | 38* | 13
CCOC(=O)/C=C1\SCC(=O)N1CC(=O)NCc1ccc(OC)c(OC)c1 | 43* | 0 | -3 | -1 | -4 | -4
COc1ccc(CN2CCN(C(=O)c3ccccc3C(=O)c3ccccc3)CC2)cc1F | 44* | 0 | 2 | nt | 3 | nt
Cc1ccc(NCc2nnc(SCC(=O)NNC(=O)Cc3ccccc3)n2C)cc1 | 0 | 21* | 10 | nt | 3 | 1
N/C(=N\N=C\c1ccc(O)c(O)c1)c1nonc1N | 1 | 0 | -1 | 7 | -2 | 7
CC(=O)N1CC2(C1)[C@@H](c1ccc(-c3ccc(F)cc3)cc1)[C@@H](CO)N2C(C)=O | 0 | 0 | nt | nt | 78* | -5
CCN(Cc1ccccc1)S(=O)(=O)c1ccc(C(=O)N(CCCN(C)C)c2nc3cc4c(cc3s2)OCO4)cc1 | 0 | 0 | 2 | 1 | 3 | 1
CN(C)S(=O)(=O)c1ccc(Cl)c(NC(=O)CSc2nc3c(cc2C#N)C(=O)CC(C)(C)C3)c1 | 0 | 0 | -6 | -5 | 31* | 0
SMILES | FGF22 binding | Xi reactivation | FN deposit inh | ARNT TACC3 PPI | DENV2 CPE rescue | SIRT5 block
CCNC(=O)COC(=O)/C=C/c1cccc([N+](=O)[O-])c1 | 43* | 0 | 7 | -4 | 0 | 1
COc1ccccc1NC(=O)Nc1cccc(C)n1 | 0 | 0 | 0 | -6 | ? | -4
CC(C)[C@H]1C/C=C\CCNC(=O)[C@@H](C)CC(=O)N1 | nt | 0 | 11 | nt | nt | nt
CC(C)C(NC(=O)c1ccccc1Br)c1ccccc1 (stereo not given) | 43* | 0 | 7 | -5 | -3 | 0
COc1cc(/C=C/c2cc(C(F)(F)F)[nH]c(=O)n2)cc(OC)c1OC | 0 | 0 | 5 | -7 | 2 | nt
CCCN1[C@@H]2c3ccc(-c4cccc(OC)c4)c(=O)n3C[C@@H]2[C@@H](CO)[C@@H]1C(=O)OC | 0 | 0 | -1 | 3 | -6 | 16*
CCOC(=O)C1=C(C)Nc2ccccc2N=C1NC(=O)/C=C/c1ccc(OC)cc1OC | 44* | 0 | nt | -5 | 9 | 0
O=C(C[C@H]1CC[C@H](NC(=O)NC2CCCCC2)[C@@H](CO)O1)NCc1ccccc1 | 0 | 0 | 9 | -2 | -2 | -4
CC1CCN(C(=O)c2[nH]cnc2C(=O)N[C@@H](CCCCNC(=O)OC(C)(C)C)C(=O)OC(C)(C)C)CC1 | 0 | 0 | -2 | 8 | -11 | nt
CCC(=O)Nc1ccc2c(c1)OC[C@@H](C)N(C(=O)Cc1ccccn1)C[C@H](C)[C@@H](OC)CN(C)C2=O | 0 | 1 | 10 | 2 | 0 | -4
Nc1nc(O)c(N=Nc2ccc(S(N)(=O)=O)cc2)c(=O)[nH]1 | 0 | 0 | -1 | nt | 1 | 3
O=C(/C=C/c1ccc(Br)cc1)NC(=S)N1CCOCC1 | 44* | 0 | 3 | 3 | 1 | 0
CCNC(=O)C[C@@H]1CC[C@H]2[C@@H](COC[C@@H](O)CN2S(=O)(=O)c2ccccc2F)O1 | -1 | 0 | 8 | -2 | 23* | 3
